The values below come from publication PMC9850772 (ACS Omega, 2023).

The term half-life denotes the time in which the quantity being followed falls by half. As usually defined, the logD is lipophilicity at a set pH, counting ionised and neutral species. A higher logD goes with higher lipophilicity. Broadly, the tissue uptake is the share of the injected amount in each gram of the tissue. Read a high tissue uptake as strong accumulation.

Series [1] is described as follows: Stability toward peptidase degradation in human serum. The format is in vitro ADME. Put shortly:
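68Ga-labelled test compound (10–30 MBq, pH 7.4) was added to pooled human serum and kept at 37 °C. Aliquots were taken at 0, 15, 30, 45, 60 and 90 min and mixed with an equal volume of ice-cold ethanol. They were held on ice for 5 min and centrifuged. Supernatant and pellet activity were counted, and the supernatant was run on radio-HPLC. Three runs per radioligand.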

The next series is described as follows: logD. Format: physicochemical. The conditions noted are these: pH 7.4. The procedure, abridged: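 68Ga-labelled test compound (0.5–2 MBq) was partitioned between 1-octanol and 0.05 M phosphate buffer, pH 7.4. Tubes were shaken for 5 min and centrifuged at 13,000 rpm for 2 min. Aliquots of each phase were γ-counted. Three experiments, each in triplicate.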

The nature of series [2]: PET/CT imaging, time-activity curves in A431 tumor-bearing xenograft mice. The format is in vivo. Particulars: female, BALB/c-AnN-Foxn-1^nu/nu-Rj (nude), mouse, iv, TAC. The procedure, abridged: (§1)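 Dynamic PET over 90 min p.i., then CT at 45 kVp and 0.4 mA. […] Images reconstructed by 2D-MLEM (12 iterations, 0.5 mm voxels) with scatter and decay correction. Frames 10 × 1, 10 × 2, 6 × 5 and 3 × 10 min. Volumes of interest drawn on heart, kidneys, tumour and muscle; SUV per frame gave time-activity curves.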

The test system of series [3] is A431 tumor-bearing xenograft mice. Described as above. Format: in vivo. Particulars: TACs. The procedure, abridged:
as §1

Series [4] can be described thus: Ex vivo biodistribution in A431 tumor-bearing xenograft mice. Particulars: mouse, intravenous, 5 MBq.
Series [5] deals with A431 tumor-bearing xenograft mice. The description is as above.

On to `CC[C@H](C)[C@H](NC(=O)[C@@H](NC(=O)[C@H](CC(N)=O)NC(=O)[C@H](CCC(N)=O)NC(=O)[C@@H]1CCCN1C(=O)[C@@H](NC(=O)[C@H](Cc1ccc(O)cc1)NC(=O)CNC(=O)[C@H](Cc1ccc(O)cc1)NC(=O)[C@H](Cc1c[nH]c2ccccc12)NC(=O)[C@H](Cc1c[nH]cn1)NC(=O)[C@H](Cc1ccc(O)cc1)NC(=O)CCOCCOCCOCCOCCOCCOCCC(=O)NCCCN(CCCNC(=O)CCOCCOCCOCCOCCOCCOCCC(=O)NCCCC[C@@H]1NC(=O)[C@@H](Cc2ccccc2)NC(=O)[C@H](CC(=O)O)NC(=O)CNC(=O)[C@H](CCCNC(=N)N)NC1=O)CC(=O)NCCOCCOCCOCCOCCC(=O)N[C@@H](CCCCNC(=O)CC[C@H](C(=O)O)N1CCN(CC(=O)O)CCN(CC(=O)O)CC1)C(N)=O)[C@@H](C)O)C(C)C)C(=O)O` [[^68Ga]Ga-2, metal not drawn], for which the half-life in series [1] is 3.95 h. In the series “logD”, this compound showed a logD of -3.44.
Regarding `CC[C@H](C)[C@H](NC(=O)[C@@H](NC(=O)[C@H](CC(N)=O)NC(=O)[C@H](CCC(N)=O)NC(=O)[C@@H]1CCCN1C(=O)[C@@H](NC(=O)[C@H](Cc1ccc(O)cc1)NC(=O)CNC(=O)[C@H](Cc1ccc(O)cc1)NC(=O)[C@H](Cc1c[nH]c2ccccc12)NC(=O)[C@H](Cc1c[nH]cn1)NC(=O)[C@H](Cc1ccc(O)cc1)NC(=O)CCOCCOCCOCCOCCC(=O)NCCCN(CCCNC(=O)CCOCCOCCOCCOCCC(=O)NCCCC[C@@H]1NC(=O)[C@@H](Cc2ccc(O)cc2)NC(=O)[C@H](CC(=O)O)NC(=O)CNC(=O)[C@H](CCCNC(=N)N)NC1=O)CC(=O)NCCOCCOCCOCCOCCC(=O)N[C@@H](CCCCNC(=O)CC[C@H](C(=O)O)N1CCN(CC(=O)O)CCN(CC(=O)O)CC1)C(N)=O)[C@@H](C)O)C(C)C)C(=O)O` [[^68Ga]Ga-1, metal not drawn], the half-life in series [1] was determined as 4.53 h. Also, the SUV was determined as 0.18 ± 0.16 SUV in series [2] (muscle, SUVmuscle, under EGFR blockade (hEGF)); 0.27 ± 0.16 SUV in series [2] (muscle, SUVmuscle, without blocking); 0.45 ± 0.44 SUV in series [2] (tumor, SUVtumor, under EGFR blockade (hEGF)). In addition, the “time at which accumulation in tumor, muscle and heart reached the plateau phase” value in series [3] was determined as 15 min p.i. For the same compound, the tissue uptake at 2 h in series [4] (blood) was determined as 4.49 ± 2.17 %ID/g; in series [4] (kidney) it was 88 ± 28.5 %ID/g; in series [4] (tumor) it was 2.79 ± 1.66 %ID/g. Moreover, in series [5] (co-application of hEGF), the “uptake into liver and lungs under EGFR blocking” value is “not reduced”. Moreover, the “tumor uptake under EGFR blocking” value in series [5] (co-application of hEGF, 2 h p.i.) is recorded as “did not decrease”. Moreover, the “decrease of absolute tumor uptake” value in series [5] (integrin blockade with excess of c(RGDyK), 120 min p.i.) is recorded as 87%. For the same compound, the logD in “logD” is -3.07.
